# Measured values: ChEMBL document CHEMBL1138555, “N-acylated and N,N'-diacylated imidazolidine-2-thione derivatives and N,N'-diacylated tetrahydropyrimidine-2(1H)-thione analogues: synthesis and antiproliferative activity” (Eur J Med Chem, 2009)
# Tests used:
# IGROV-1 = test: Growth inhibition of human IGROV1 cells after 48 hrs by sulforhodamine B assay; format: functional; details: IGROV-1, 48 h
# How it was run: (§1)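 NCI screen panel. Five 10-fold concentrations from 10^-4 to 10^-8 M. Exposure for the last 48 h of a 72 h incubation. Growth estimated by sulforhodamine B protein assay. GI50 is the concentration giving 50% growth inhibition. Where that level was not reached or was exceeded, the value is given as above or below the highest or lowest concentration tested.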
# NCI-H226 = test: Growth inhibition of human NCI-H226 cells after 48 hrs by sulforhodamine B assay; format: functional; details: NCI-H226, 48 h; how it was run: as §1
# NCI-H322M = test: Growth inhibition of human NCI-H322M cells after 48 hrs by sulforhodamine B assay; format: functional; how it was run: as §1
# UACC-62 = test: Growth inhibition of human UACC62 cells after 48 hrs by sulforhodamine B assay; format: functional; details: UACC-62, 48 h
# How it was run: (§2)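 NCI in vitro panel screen. Compounds tested at five 10-fold dilutions, 10^-4 to 10^-8 M. Cells in 96-well plates were exposed for the last 48 h of a 72 h incubation. Viability/growth was read by sulforhodamine B protein assay. GI50 is the concentration giving 50% growth inhibition. Values beyond the tested range are reported as greater or less than the maximum or minimum concentration.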
# HOP-62 = test: Growth inhibition of human HOP62 cells after 48 hrs by sulforhodamine B assay; format: functional; details: HOP-62, 48 h; how it was run: as §1
# 786-0 = test: Growth inhibition of human 786-0 cells after 48 hrs by sulforhodamine B assay; format: functional; details: 786-0, 48 h; how it was run: as §1
# SK-MEL-28 = test: Growth inhibition of human SK-MEL-28 cells after 48 hrs by sulforhodamine B assay; format: functional; details: SK-MEL-28, 48 h; how it was run: as §1
# OVCAR-5 = test: Growth inhibition of human OVCAR5 cells after 48 hrs by sulforhodamine B assay; format: functional; details: OVCAR-5, 48 h; how it was run: as §1
# HCT-116 = test: Growth inhibition of human HCT116 cells after 48 hrs by sulforhodamine B assay; format: functional; details: HCT-116, 48 h; how it was run: as §1
# CCRF-CEM = test: Growth inhibition of human CCRF-CEM cells after 48 hrs by sulforhodamine B assay; format: functional; how it was run: as §1
# MCF7 = test: Growth inhibition of human MCF7 cells after 48 hrs by sulforhodamine B assay; format: functional; details: MCF7, 48 h; how it was run: as §1
# BT-549 = test: Growth inhibition of human BT549 cells after 48 hrs by sulforhodamine B assay; format: functional; details: BT-549, 48 h; how it was run: as §1
# SN12C = test: Growth inhibition of human SN12C cells after 48 hrs by sulforhodamine B assay; format: functional; how it was run: as §2
# U-251 = test: Growth inhibition of human U251 cells after 48 hrs by sulforhodamine B assay; format: functional; details: U-251, 48 h; how it was run: as §2
# SF-268 = test: Growth inhibition of human SF268 cells after 48 hrs by sulforhodamine B assay; format: functional; details: SF-268, 48 h; how it was run: as §1
# UO-31 = test: Growth inhibition of human UO31 cells after 48 hrs by sulforhodamine B assay; format: functional; details: UO-31, 48 h; how it was run: as §2
# RXF 393 = test: Growth inhibition of human RXF393 cells after 48 hrs by sulforhodamine B assay; format: functional; details: RXF 393, 48 h; how it was run: as §1
# MDA-MB-435 = test: Growth inhibition of human MDA-MB-435 cells after 48 hrs by sulforhodamine B assay; format: functional; details: MDA-MB-435, 48 h; how it was run: as §1
# [1] = Growth inhibition of human Hs 578T cells after 48 hrs by sulforhodamine B assay; format: functional; how it was run: as §1
# HT-29 = test: Growth inhibition of human HT-29 cells after 48 hrs by sulforhodamine B assay; format: functional; details: HT-29, 48 h; how it was run: as §1
# MOLT-4 = test: Growth inhibition of human MOLT4 cells after 48 hrs by sulforhodamine B assay; format: functional; details: MOLT-4, 48 h; how it was run: as §1
# LOX IMVI = test: Growth inhibition of human LOXIMVI cells after 48 hrs by sulforhodamine B assay; format: functional; how it was run: as §1
# PC-3 = test: Growth inhibition of human PC3 cells after 48 hrs by sulforhodamine B assay; format: functional; details: PC-3, 48 h; how it was run: as §1
# SNB-75 = test: Growth inhibition of human SNB75 cells after 48 hrs by sulforhodamine B assay; format: functional; details: SNB-75, 48 h; how it was run: as §2
# COLO 205 = test: Growth inhibition of human COLO205 cells after 48 hrs by sulforhodamine B assay; format: functional; details: COLO 205, 48 h; how it was run: as §1
# HOP-92 = test: Growth inhibition of human HOP92 cells after 48 hrs by sulforhodamine B assay; format: functional; details: HOP-92, 48 h; how it was run: as §1
# MDA-N = test: Growth inhibition of human MDA-N cells after 48 hrs by sulforhodamine B assay; format: functional
# How it was run: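 NCI screen panel. Five 10-fold concentrations from 10^-4 to 10^-8 M. Exposure for the last 48 h of a 72 h incubation. Growth estimated by sulforhodamine B protein assay. Where that level was not reached or was exceeded, the value is given as above or below the highest or lowest concentration tested.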
# HCC 2998 = test: Growth inhibition of human HCC2998 cells after 48 hrs by sulforhodamine B assay; format: functional; details: HCC 2998, 48 h; how it was run: as §1
# DU-145 = test: Growth inhibition of human DU145 cells after 48 hrs by sulforhodamine B assay; format: functional; details: DU-145, 48 h; how it was run: as §1
# ACHN = test: Growth inhibition of human ACHN cells after 48 hrs by sulforhodamine B assay; format: functional; how it was run: as §1
# SNB-19 = test: Growth inhibition of human SNB19 cells after 48 hrs by sulforhodamine B assay; format: functional; details: SNB-19, 48 h; how it was run: as §2
# OVCAR-4 = test: Growth inhibition of human OVCAR4 cells after 48 hrs by sulforhodamine B assay; format: functional; details: OVCAR-4, 48 h; how it was run: as §1
# A498 = test: Growth inhibition of human A498 cells after 48 hrs by sulforhodamine B assay; format: functional; details: A498, 48 h; how it was run: as §1
# MDA-MB-231 = test: Growth inhibition of human MDA-MB-231 cells after 48 hrs by sulforhodamine B assay; format: functional; details: MDA-MB-231, 48 h; how it was run: as §1
# SK-OV-3 = test: Growth inhibition of human SKOV3 cells after 48 hrs by sulforhodamine B assay; format: functional; details: SK-OV-3, 48 h; how it was run: as §1
# MT4 = test: Antiproliferative activity against human MT4 cells assessed as reduction of growth by MTT assay; format: functional, cell-based
# How it was run: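 MT-4 lymphoblastoid T cells (ATCC) in RPMI 1640 with 10% FCS, penicillin/streptomycin, checked for mycoplasma. 1 × 10⁴ mock-infected cells per well with serial dilutions from a 100 mM DMSO stock. Incubated 4 days at 37 °C, viable cells counted by MTT. IC50 versus untreated controls by linear regression. Mean of three separate experiments.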
# SF-295 = test: Growth inhibition of human SF295 cells after 48 hrs by sulforhodamine B assay; format: functional; details: SF-295, 48 h; how it was run: as §1
# HCT-15 = test: Growth inhibition of human HCT15 cells after 48 hrs by sulforhodamine B assay; format: functional; details: HCT-15, 48 h; how it was run: as §1
# UACC-257 = test: Growth inhibition of human UACC257 cells after 48 hrs by sulforhodamine B assay; format: functional; details: UACC-257, 48 h; how it was run: as §2
# Malme-3M = test: Growth inhibition of human MALME-3M cells after 48 hrs by sulforhodamine B assay; format: functional; how it was run: as §1
# A549 = test: Growth inhibition of human A549 cells after 48 hrs by sulforhodamine B assay; format: functional; details: A549, 48 h; how it was run: as §1
compound,measurement,setting,value
COc1cc(C(=O)N2CCN(C(=O)c3cc(OC)c(OC)c(OC)c3)C2=S)cc(OC)c1OC,GI50,IGROV-1,24.7 µM
same,GI50,NCI-H226,19.5 µM
same,GI50,NCI-H322M,17.4 µM
same,GI50,UACC-62,14.9 µM
same,GI50,HOP-62,15.2 µM
same,GI50,786-0,11.4 µM
same,GI50,SK-MEL-28,17.2 µM
same,GI50,OVCAR-5,23.2 µM
same,GI50,HCT-116,18.2 µM
same,GI50,CCRF-CEM,12.2 µM
same,GI50,MCF7,5.2 µM
same,GI50,BT-549,17.4 µM
same,GI50,SN12C,17.1 µM
same,GI50,U-251,16.3 µM
same,GI50,SF-268,11.5 µM
same,GI50,UO-31,0.2 µM
same,GI50,RXF 393,14.3 µM
same,GI50,MDA-MB-435,13.1 µM
same,GI50,[1],24.7 µM
same,GI50,HT-29,22.7 µM
same,GI50,MOLT-4,23.5 µM
same,GI50,LOX IMVI,15.4 µM
same,GI50,PC-3,15 µM
same,GI50,SNB-75,7.1 µM
same,GI50,COLO 205,19.4 µM
same,GI50,HOP-92,16.1 µM
same,GI50,MDA-N,15 µM
same,GI50,HCC 2998,19 µM
same,GI50,DU-145,13.6 µM
same,GI50,ACHN,17.8 µM
same,GI50,SNB-19,18.5 µM
same,GI50,OVCAR-4,16.9 µM
same,GI50,A498,17.7 µM
same,GI50,MDA-MB-231,16.7 µM
same,GI50,SK-OV-3,20.2 µM
same,IC50,MT4,7 µM
same,GI50,SF-295,19 µM
same,GI50,HCT-15,20.2 µM
same,GI50,UACC-257,21.7 µM
same,GI50,Malme-3M,13.4 µM
same,GI50,A549,19.9 µM
O=C(c1ccc(Cl)cc1Cl)N1CCN(C(=O)c2ccc(Cl)cc2Cl)C1=S,GI50,IGROV-1,21 µM
same,GI50,NCI-H226,40.9 µM
same,GI50,NCI-H322M,18.1 µM
same,GI50,UACC-62,17.3 µM
same,GI50,HOP-62,23.1 µM
same,GI50,786-0,18.6 µM
same,GI50,SK-MEL-28,18.4 µM
same,GI50,OVCAR-5,21.6 µM
same,GI50,HCT-116,23.5 µM
same,GI50,CCRF-CEM,19.5 µM
same,GI50,MCF7,18.3 µM
same,GI50,BT-549,21.1 µM
same,GI50,SN12C,18.1 µM
same,GI50,U-251,17.8 µM
same,GI50,SF-268,24.5 µM
same,GI50,RXF 393,18.5 µM
same,GI50,MDA-MB-435,16.4 µM
same,GI50,[1],41 µM
same,GI50,HT-29,20.4 µM
same,GI50,MOLT-4,20.5 µM
same,GI50,LOX IMVI,17.1 µM
same,GI50,PC-3,22.7 µM
same,GI50,SNB-75,22.3 µM
same,GI50,COLO 205,21 µM
same,GI50,HOP-92,7.8 µM
same,GI50,MDA-N,20 µM
same,GI50,HCC 2998,22 µM
same,GI50,DU-145,30.6 µM
same,GI50,ACHN,21.3 µM
same,GI50,SNB-19,24.9 µM
same,GI50,OVCAR-4,25.8 µM
same,GI50,A498,16.1 µM
same,GI50,MDA-MB-231,19.1 µM
same,GI50,SK-OV-3,22.8 µM
same,IC50,MT4,39 µM
same,GI50,SF-295,22.9 µM
same,GI50,HCT-15,22.1 µM
same,GI50,UACC-257,28.2 µM
same,GI50,Malme-3M,25.4 µM
same,GI50,A549,20.1 µM
